In article PMC12264769 (RSC Medicinal Chemistry, 2025):
Read-outs that look alike come from different tables or passages of the source.

Assays:
[1] = system: normal human embryonic kidney (HEK-293) cell line; experiment: MTT cytotoxicity towards normal cell line HEK-293; format: cell-based
[2] = system: MCF-7 cells; experiment: ROS generation; format: cell-based, human; settings: MCF-7, IC50 dose, vs 1% DMSO control
Procedure, shortened: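 After 24 h in 12-well plates, MCF-7 cells were treated for 48 h with test compound, reference compound, or 1% DMSO as control. Medium was replaced with 10 μM DCFH-DA for 10 min at 37 °C in darkness. DCF fluorescence was imaged by laser scanning confocal microscopy at 60× (ex 485 nm, em 535 nm). Intensity was quantified by image analysis as relative fluorescence (%) versus control. Data are mean standard deviation (n = 2), with one-way ANOVA.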

[3] = system: MCF-7 cells; experiment: annexin-V/FITC-PI apoptosis assay; format: cell-based, human; settings: MCF-7, 48 hours, at respective IC50
[4] = system: murine mammary carcinoma cell line (4T1); experiment: MTT anti-proliferative assay, 4T1; format: cell-based; settings: read-out: 4T1 IC50, 48-hour treatment, mean ± SD (n = 2)
[5] = system: MCF-7 cells; experiment: Nuclear staining assay; format: cell-based, human; settings: MCF-7, IC50, 48 hours, vs control and BG-45
[6] = system: human breast cancer cell line (MCF-7); experiment: MTT anti-proliferative assay, MCF-7; format: cell-based
[7] = system: prostatic small cell carcinoma cell line (PC-3); experiment: MTT anti-proliferative assay, PC-3; format: cell-based
[8] = Homo sapiens, MCF7, 48 h, read-out: MCF-7 IC50, MTT, 48-hour treatment, mean ± SD (n = 2)
[9] = read-out: MCF-7 IC50, MTT, 48-hour treatment, mean ± SD (n = 2)
[10] = read-out: PC-3 IC50, MTT, 48-hour treatment, mean ± SD (n = 2)
[11] = read-out: HEK-293 IC50, MTT, 48-hour treatment, mean ± SD (n = 2)

| Structure (SMILES) | IC50 [4] [µM] | IC50 [6, 8] [µM] | IC50 [6, 9] [µM] | IC50 [7, 10] [µM] | IC50 [1, 11] [µM] | other results |
| --- | --- | --- | --- | --- | --- | --- |
| COc1cc(-c2noc(-c3cccs3)c2C(F)(F)F)cc(OC)c1OC [TTI-6, 5-(thiophen-2-yl)-4-(trifluoromethyl)-3-(3,4,5-trimethoxyphenyl)isoxazole] | 10.9 ± 0.2 | 1.92 | 1.91 ± 0.09 | 7.67 ± 0.31 |  | IC50 ([1]; Homo sapiens, HEK293, 48 h, read-out: HEK-293 IC50, MTT, 48-hour treatment, mean ± SD (n = 2)): 68.29 ± 0.11 µM; relative fluorescence intensity vs control (ROS) [2]: significant increase; total apoptotic percentage (Q2 and Q4) [3]: 50.0 ± 1.3%; nuclear / cell morphology (DAPI, AO staining) [5]: significant alteration in cell morphology; selectivity for MCF-7 over other cancer cell lines (first value) ([6]; matches 4T1/MCF-7 IC50 ratio): 5.70 fold; selectivity for MCF-7 over other cancer cell lines (second value) ([6]; matches PC-3/MCF-7 IC50 ratio): 4 fold; selectivity for MCF-7 cells over HEK-293 cell lines ([6]; ratio of IC50 values): 35.62 fold |
| O=[N+]([O-])c1ccc(-c2noc(-c3cccs3)c2C(F)(F)F)cc1 [TTI-12, 3-(4-nitrophenyl)-5-(thiophen-2-yl)-4-(trifluoromethyl)isoxazole] | 17 ± 0.31 |  | 17.03 ± 0.12 | 15.4 ± 0.25 | 83.77 ± 0.28 |  |
| FC(F)(F)c1c(-c2cnn3c(-c4ccccc4)ccnc23)noc1-c1cccs1 [TTI-15, 3-(7-phenylpyrazolo[1,5-a]pyrimidin-3-yl)-5-(thiophen-2-yl)-4-(trifluoromethyl)isoxazole] | 14.3 ± 0.21 | 9.44 ± 0.22 |  | 13.7 ± 0.39 | 74.3 ± 0.25 |  |
| COc1ccc(-c2noc(-c3cccs3)c2C(F)(F)F)cc1 [TTI-3] | 24.3 ± 0.24 |  | 21.5 ± 0.11 | 21.97 ± 0.21 | 102.2 ± 0.27 |  |
| COc1ccc(-c2noc(-c3cccs3)c2C(F)(F)F)cc1OC [TTI-4, 3-(3,4-dimethoxyphenyl)-5-(thiophen-2-yl)-4-(trifluoromethyl)isoxazole] | 11.6 ± 0.35 |  | 2.91 ± 0.13 | 8.08 ± 0.29 | 70.49 ± 0.22 | superior anti-breast cancer activity than TTI-3 ([6]; MCF-7 IC50 compared with TTI-3): 7 times |
| FC(F)(F)c1c(-c2ccc(Cl)cc2)noc1-c1cccs1 [TTI-9] | 21.72 ± 0.19 |  | 20.4 ± 0.21 | 21.92 ± 0.21 | 96.6 ± 0.47 |  |
| COc1ccc(-c2noc(-c3cccs3)c2C(F)F)cc1OC [TTI-14, 4-(difluoromethyl)-3-(3,4-dimethoxyphenyl)-5-(thiophen-2-yl)isoxazole] | 11.7 ± 0.14 |  | 9.09 ± 0.25 |  | 71.14 ± 0.21 | IC50 ([7]; 48 h, read-out: PC-3 IC50, MTT, 48-hour treatment, mean ± SD (n = 2)): 13 ± 0.17 µM |
| COc1ccc(-c2noc(-c3ccc(C)s3)c2C(F)(F)F)cc1OC [TTI-13, 3-(3,4-dimethoxyphenyl)-5-(5-methylthiophen-2-yl)-4-(trifluoromethyl)isoxazole] | 15.15 ± 0.1 | 13.4 ± 0.19 |  | 14.2 ± 0.41 | 75.91 ± 0.16 |  |
| FC(F)(F)c1c(-c2ccc3c(c2)OCCO3)noc1-c1cccs1 [TTI-5, 3-(2,3-dihydrobenzo[b][1,4]dioxin-6-yl)-5-(thiophen-2-yl)-4-(trifluoromethyl)isoxazole] | 28.6 ± 0.09 |  |  | 26.89 ± 0.11 | 109.7 ± 0.13 |  |
| FC(F)(F)c1ccc(-c2noc(-c3cccs3)c2C(F)(F)F)cc1 [TTI-11] | 19.36 ± 0.19 |  | 19.3 ± 0.24 | 20.99 ± 0.19 | 92.75 ± 0.15 |  |
